MEKK2 WT-MEK5: modulators of MEK5 binding to wildtype MEKK2, primary screen, biochemical, multiplex bead flow cytometry, Alexa488-MEK5 | binding response (% of control), % at 10 µM | Alexa488-MEK5 binding to MEKK2 WT; actives lie on both sides | Mitogen-activated protein kinase kinase kinase 2 (Homo sapiens), Q9Y2U5 | 1.1% of 290,000 active; in the data active = binding response below about 67% or above about 130%
MEKK3 PB1 HTS: modulators of MEKK3-MEK5 PB1 binding, primary screen, biochemical, wildtype MEKK3, multiplex bead flow cytometry, Alexa488-MEK5; Mitogen-activated protein kinase kinase kinase 3 (Homo sapiens), Q99759; bead-based flow cytometry, Alexa488-MEK5 binding to MEKK3; actives lie on both sides; 0 = blocked by unlabeled MEK5, 100 = vehicle; 1.4% of 290,000 active; AID 1529, 2009; binding response (% of control), % at 10 µM;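 active = binding response more than 3 SD above or below the average of its plate-row segment, actives on both sides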;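 note: Alexa488 bead fluorescence after subtracting the streptavidin-only scavenger bead signal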
IMP-1 inh-1: IMP-1 metallo-beta-lactamase inhibitors, primary screen, biochemical, epi-absorbance readout, Pseudomonas aeruginosa enzyme; purified IMP-1, nitrocefin hydrolysis, epi-absorbance fluorescence; 0.45% of 290,000 active; inhibition, % at 5.6 µM; metallo-beta-lactamase IMP-1 (Pseudomonas aeruginosa); AID 1556, 2009;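 active = inhibition above the mean plus 3 SD of all compounds in the same screening run, cut at about 4.5% in these data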;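 note: 0% = IMP-1 with DMSO and 100% = DMSO wells lacking enzyme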
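Test system: recombinant IMP-1 enzyme, purified / Medium: HEPES buffer pH 7.1 with ZnSO4 and Brij 35 / Doses: single dose, 5.6 µM / Times: 25 °C, 15 min preincubation, 25 min reaction / Detection: Epi-absorbance via hydrolysed-nitrocefin quenching of white-plate fluorescence, 480/530 nm, EDTA stop / Evaluation: percent inhibition from optical density relative to buffer-blank wells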
MEKK2 mut-MEK5: MEK5 binding signal on mutant MEKK2 PB1, primary screen, biochemical, multiplex bead flow cytometry, Alexa488-MEK5; 0.35% of 290,000 active; AID 1530, 2009; Alexa488-MEK5 binding to MEKK2 mutant; percent response, % at 10 µM; in the data active = percent response above about 24%, passing the limit was not always enough
VIM-2 inh: VIM-2 metallo-beta-lactamase inhibitors, primary screen, biochemical, epi-absorbance readout, Pseudomonas aeruginosa enzyme. purified VIM-2, nitrocefin hydrolysis, epi-absorbance fluorescence. inhibition, % at 5.6 µM. 0.89% of 290,000 active. AID 1527, 2009;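 active = inhibition above the mean of all tested compounds plus 3 SD, cutoff set per screening run, cut at about 7.5% in these data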;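 note: red hydrolysis product quenches plate fluorescence so inhibitors raise well fluorescence; 0% = enzyme with DMSO and 100% = DMSO without enzyme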
IMP-1 inh-2: IMP-1 metallo-beta-lactamase inhibitors, confirmation, selectivity assay for selective VIM-2 inhibitor project, biochemical, epi-absorbance readout, triplicate; shares compounds with VIM-2 inh; AID 1856, 2009; purified IMP-1, nitrocefin hydrolysis, epi-absorbance fluorescence; 1,300 tested, under 10 active; inhibition, % at 5.6 µM; call rule not given here;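 note: 0% = enzyme with vehicle and 100% = vehicle without enzyme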
VIM-2 FRET inh: VIM-2 inhibitors in FRET format, confirmation, artefact control for selective VIM-2 inhibitor project, biochemical, epi-absorbance artifact exclusion; shares compounds with VIM-2 inh; purified VIM-2, CCF2 FRET substrate hydrolysis; inhibition, % at 5.6 µM; 23% of 1,300 active;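 active = inhibition above the mean of all tested compounds plus 3 SD, cut at about 19% in these data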;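 note: 0% = VIM-2 plus DMSO and 100% = no enzyme wells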
TEM-1 counter: TEM-1 serine beta-lactamase inhibitors, counter-screen for VIM-2 inhibitor project, biochemical, epi-absorbance, HTS; shares compounds with VIM-2 inh; Purified TEM-1, nitrocefin hydrolysis, epi-absorbance fluorescence; inhibition, % at 5.6 µM; 3% of 1,300 active; AID 1866, 2009;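 active = inhibition above that campaign's mean inhibition plus 3 SD, cut at about 0.46% in these data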;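 note: 0% = TEM-1 with DMSO and 100% = TEM-1 with 100 µM potassium clavulanate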
Target sequence (P62593 whole entry, looked up): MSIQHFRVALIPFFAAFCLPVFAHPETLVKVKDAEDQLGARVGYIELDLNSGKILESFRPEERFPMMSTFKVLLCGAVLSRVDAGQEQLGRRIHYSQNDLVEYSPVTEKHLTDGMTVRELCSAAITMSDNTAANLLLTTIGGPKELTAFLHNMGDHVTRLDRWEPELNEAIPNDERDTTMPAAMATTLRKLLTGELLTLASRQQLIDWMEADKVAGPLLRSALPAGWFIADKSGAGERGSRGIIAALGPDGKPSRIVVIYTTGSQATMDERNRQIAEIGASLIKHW
VIM-2 inh conf: VIM-2 metallo-beta-lactamase inhibitors, confirmation, biochemical, epi-absorbance, hits shared with IMP-1 screen; inhibition, % at 5.6 µM; 96% of 1,300 active; purified VIM-2, nitrocefin hydrolysis; shares compounds with VIM-2 inh; AID 2187, 2009;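 active = inhibition of the VIM-2 beta-lactamase enzyme above about 11% from the earlier first-round screen, limit read from the data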;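 note: 0% = VIM-2 with DMSO and 100% = buffer wells without enzyme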
Starred values were filed as active, the others as inactive. An excerpt weighted towards active compounds, which were near 3.4% of everything screened.

What do the screens show for `Cc1cc(Br)ccc1OCC(=O)NNC(=O)CCc1ccccc1`?
MEKK2 WT-MEK5: 105; MEKK3 PB1 HTS: 105; IMP-1 inh-1: -4; MEKK2 mut-MEK5: 4; VIM-2 inh: -4

Results for O=C(O)c1ccccc1/C=N/n1c(C2CCCCC2)n[nH]c1=S ?
MEKK2 WT-MEK5: 104; MEKK3 PB1 HTS: 101; IMP-1 inh-1: -2; MEKK2 mut-MEK5: 3; VIM-2 inh: 15*; IMP-1 inh-2: -2; VIM-2 FRET inh: 32*; TEM-1 counter: -6; VIM-2 inh conf: 21*

What do the screens show for `COC(=O)CSc1nc2ccccc2c(=O)n1C`?
MEKK2 WT-MEK5: 100; MEKK3 PB1 HTS: 102; IMP-1 inh-1: -3; MEKK2 mut-MEK5: 5; VIM-2 inh: -2

How did O=C(Nc1ccc2ccccc2c1)c1cc(F)c(F)cc1Cl do in these assays?
MEKK2 WT-MEK5: 107; MEKK3 PB1 HTS: 105; IMP-1 inh-1: -2; MEKK2 mut-MEK5: 6; VIM-2 inh: -1

Results for CCCCCCn1cc(C(=O)O)c(=O)c2cc(F)c(N3CCN(C)CC3)cc21 ?
MEKK2 WT-MEK5: 105; MEKK3 PB1 HTS: 104; IMP-1 inh-1: 2; MEKK2 mut-MEK5: 2; VIM-2 inh: 16*; IMP-1 inh-2: -1; VIM-2 FRET inh: 7; TEM-1 counter: -1; VIM-2 inh conf: 19*

How did COc1cc(/C=N/N2CCN(Cc3ccc(C)cc3)CC2)cc(OC)c1O do in these assays?
MEKK2 WT-MEK5: 105; MEKK3 PB1 HTS: 104; IMP-1 inh-1: -8; MEKK2 mut-MEK5: 0; VIM-2 inh: 22*; IMP-1 inh-2: -6; VIM-2 FRET inh: -8; TEM-1 counter: -9; VIM-2 inh conf: 32*

Results for C=CCn1c(Sc2nc(C)cs2)nc2c1c(=O)[nH]c(=O)n2C ?
IMP-1 inh-1: -1; VIM-2 inh: 2

Results for O=C(N/N=C/c1ccc(-n2ccnc2)cc1)c1cccs1 ?
MEKK2 WT-MEK5: 108; MEKK3 PB1 HTS: 101; IMP-1 inh-1: 0; MEKK2 mut-MEK5: 8; VIM-2 inh: 77*; IMP-1 inh-2: -3; VIM-2 FRET inh: -11; TEM-1 counter: -6; VIM-2 inh conf: 84*

What do the screens show for `COC(=O)c1c(NC(=O)c2cccc(N3C(=O)CCC3=O)c2)sc2c1CCN(C(C)=O)C2`?
MEKK2 WT-MEK5: 103; MEKK3 PB1 HTS: 103; IMP-1 inh-1: -3; MEKK2 mut-MEK5: 6; VIM-2 inh: 24*; IMP-1 inh-2: -4; VIM-2 FRET inh: -2; TEM-1 counter: -7; VIM-2 inh conf: 39*

How did CC(C)(C)C1=C(C#N)C(c2ccncc2)C(C#N)=C(N)O1 (stereo not drawn) do in these assays?
MEKK2 WT-MEK5: 91; MEKK3 PB1 HTS: 89; IMP-1 inh-1: -2; MEKK2 mut-MEK5: -3; VIM-2 inh: -1

How did COc1ccc(-c2cn3cc(C(F)(F)F)cc(Cl)c3n2)cc1 do in these assays?
MEKK2 WT-MEK5: 102; MEKK3 PB1 HTS: 104; IMP-1 inh-1: -3; MEKK2 mut-MEK5: 3; VIM-2 inh: -3

How did Cn1c(=O)c2cc(S(=O)(=O)NC(C(=O)NCc3ccccn3)c3ccccc3)ccc2n(C)c1=O (stereo not drawn) do in these assays?
MEKK2 WT-MEK5: 102; MEKK3 PB1 HTS: 98; IMP-1 inh-1: -5; MEKK2 mut-MEK5: 6; VIM-2 inh: -5

What do the screens show for `CC(C)(C)C(=O)Nc1nnc(SCC(=O)NCc2cccs2)s1`?
MEKK2 WT-MEK5: 110; MEKK3 PB1 HTS: 110; IMP-1 inh-1: -2; MEKK2 mut-MEK5: 7; VIM-2 inh: 56*; IMP-1 inh-2: -3; VIM-2 FRET inh: 79*; TEM-1 counter: -6; VIM-2 inh conf: 61*

How did C/C=C/c1ccc(OCC(O)CNCCc2ccc(OC)cc2)c(OC)c1 (stereo not drawn) do in these assays?
MEKK2 WT-MEK5: 120; MEKK3 PB1 HTS: 103; IMP-1 inh-1: -1; MEKK2 mut-MEK5: 8; VIM-2 inh: 1

How did O=C(CN1CCCC1)Nc1ccccc1Sc1ccccc1 do in these assays?
MEKK2 WT-MEK5: 108; MEKK3 PB1 HTS: 99; IMP-1 inh-1: -2; MEKK2 mut-MEK5: 5; VIM-2 inh: -2

How did CCN(CC)CCNC(=O)c1ccc2c(c1NCCO)C(=O)c1ccccc1C2=O do in these assays?
MEKK2 WT-MEK5: 100; MEKK3 PB1 HTS: 94; IMP-1 inh-1: -1; MEKK2 mut-MEK5: -4; VIM-2 inh: 14*; IMP-1 inh-2: -5; VIM-2 FRET inh: 2; TEM-1 counter: -8; VIM-2 inh conf: 20*

What do the screens show for `Cc1n[nH]c(C)c1N1C(=O)c2cccc3c(Br)ccc(c23)C1=O`?
MEKK2 WT-MEK5: 101; MEKK3 PB1 HTS: 95; IMP-1 inh-1: 1; MEKK2 mut-MEK5: 6; VIM-2 inh: 29*; IMP-1 inh-2: -3; VIM-2 FRET inh: -4; TEM-1 counter: -6; VIM-2 inh conf: 33*

What do the screens show for `C=CCNc1nc(N)c([N+](=O)[O-])c(Nc2ccccc2OC)n1`?
MEKK2 WT-MEK5: 102; MEKK3 PB1 HTS: 104; IMP-1 inh-1: -5; MEKK2 mut-MEK5: 5; VIM-2 inh: 3

Results for CCc1ccc(/C=N/Nc2ncnc3nc[nH]c23)cc1 ?
MEKK2 WT-MEK5: 124; MEKK3 PB1 HTS: 127; IMP-1 inh-1: -3; MEKK2 mut-MEK5: 27; VIM-2 inh: 15*; IMP-1 inh-2: -3; VIM-2 FRET inh: -15; TEM-1 counter: -1; VIM-2 inh conf: 43*

What do the screens show for `COc1ccc(C)cc1Nc1cc(C)nc2nc(C)nn12`?
MEKK2 WT-MEK5: 93; MEKK3 PB1 HTS: 96; IMP-1 inh-1: -4; MEKK2 mut-MEK5: 0; VIM-2 inh: 26*; IMP-1 inh-2: -2; VIM-2 FRET inh: -1; TEM-1 counter: -6; VIM-2 inh conf: 40*
